AHR activator: activators of human aryl hydrocarbon receptor; P35869; AHR-responsive luciferase reporter cells, luminescence; activation, % at 5 µM; 2.5% of 320,000 active; in the data active = activation above about 47%
PfM18AAP inh-1: PfM18AAP enzyme inhibition. recombinant PfM18AAP, H-Glu-NHMec fluorogenic cleavage. inhibition, % at 7.35 µM. 1.2% of 290,000 active. AID 1822;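 active = inhibition above the campaign mean inhibition over all tested compounds plus 3 SD, cut at about 28% in these data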
SENP1 FRET inh: SENP1 (human) catalytic domain inhibition | AID 624204 | recombinant SENP1 catalytic domain, CyPet-SUMO1-YPet FRET cleavage | Q9P0U3 | 0.21% of 360,000 active | inhibition, % at 10 µM;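 active = inhibition at least 30% at 10 µM, raw YFP signal under a set limit, fluorescence ratio 0.5 to 1.5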
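Test system: hSENP1 catalytic domain, recombinant; Amount: 20 pM final SENP1 enzyme; Medium: Tris pH 8 buffer plus EDTA, NaCl, BME, BSA, NP40, catalase; Schedule: 50 min enzyme reaction, room temperature, light-protected; Technique: FRET fluorescence in CFP and YFP emission channels; Controls: no-enzyme wells low, DMSO-plus-enzyme wells high control.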
FXN GAA850 act: increases GAA850 frataxin promoter reporter activity. AID 540364. activation, % at 6 µM. 0.56% of 360,000 active. HEK293 lucGAA850 FXN promoter luciferase reporter, 24 h; percent of 10 µM SAHA response;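 active = activation above the average of all compounds screened plus 3 SD, cutoff fixed separately per campaign, cut at about 7.5% in these data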
HDAC3 inh: human HDAC3 inhibition; recombinant HDAC3, fluorogenic peptide/trypsin coupled, fluorescence; 0.15% of 320,000 active; AID 2718; inhibition, % at 8.3 µM; in the data active = inhibition above about 26%, passing the limit was not always enough
CTSL1 counter-1: counter-screen for PFM18AAP inhibitors: inhibitors of F. hepatica cathepsin L1 | inhibition, % at 5.96 µM | recombinant F. hepatica cathepsin L1, Z-Leu-Arg-MCA fluorescence | 0.49% of 300,000 active;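 active = inhibition above the mean of all tested compounds plus 3 SD, set per screening campaign, cut at about 17% in these data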
PfM18AAP inh-2: PfM18AAP inhibition, confirmation | AID 2170 | shares compounds with PfM18AAP inh-1 | 28% of 2,400 active | recombinant PfM18AAP, H-Glu-NHMec fluorogenic cleavage | inhibition, % at 7.35 µM;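 active = mean inhibition over replicate wells above the hit cutoff set for the earlier primary screen, cut at about 29% in these data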
CTSL1 counter-2: Cathepsin L (human) inhibition, confirmation; shares compounds with PfM18AAP inh-1; purified cathepsin L1, Z-Leu-Arg-MCA fluorescence; inhibition, % at 5.96 µM; 2,400 tested, under 10 active; AID 2178;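 active = average inhibition across replicates above the hit cutoff set in the earlier primary screen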
Target sequence (P07711 whole entry, looked up): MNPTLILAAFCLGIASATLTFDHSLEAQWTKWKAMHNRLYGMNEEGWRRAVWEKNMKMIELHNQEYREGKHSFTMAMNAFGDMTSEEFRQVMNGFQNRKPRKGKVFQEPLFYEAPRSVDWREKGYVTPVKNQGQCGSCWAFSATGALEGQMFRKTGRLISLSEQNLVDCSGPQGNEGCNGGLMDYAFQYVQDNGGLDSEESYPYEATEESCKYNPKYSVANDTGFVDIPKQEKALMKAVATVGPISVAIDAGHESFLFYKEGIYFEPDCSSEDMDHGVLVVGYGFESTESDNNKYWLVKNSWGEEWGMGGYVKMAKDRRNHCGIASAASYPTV
Hits are given with their value; 0 = inactive; ? = inconclusive; - = no result shown. Most compounds without a hit are left out; they make up all but 4.2% or so of the library.

SMILES	AHR activator	PfM18AAP inh-1	SENP1 FRET inh	FXN GAA850 act	HDAC3 inh	CTSL1 counter-1	PfM18AAP inh-2	CTSL1 counter-2
COc1ccc(Cl)cc1NC(=O)Nn1cnnc1	0	81	0	0	0	0	74	0
CC(CNc1nc2ccc(Cl)cc2n2cnnc12)c1ccccc1 (centres undefined)	0	0	0	0	0	0	-	-
CCCCCCCCCCCC1N=C(N)NC(CCCO)=C1C(=O)OC (centres undefined)	-	-	0	0	-	-	-	-
COCCN(C(=O)CSc1nnc(-c2ccccc2OC)o1)c1c(N)n(CC(C)C)c(=O)[nH]c1=O	0	-	0	0	0	0	-	-
Cc1cc(Cl)ccc1NC(=O)CCN1C(=O)NC(C)(C)C1=O	0	-	0	0	0	-	-	-
CCOC(=O)[C@]12CCCC=C1N(Cc1ccco1)C(=O)[C@H](CC(=O)NCc1ccccc1)C2	-	-	0	-	-	-	-	-
O=C(Nc1ccc(C(=O)O)cc1)/C(=C\c1ccco1)NC(=O)c1ccco1	0	32	0	0	0	0	0	0
O=C(Cc1cccc2ccccc12)NN1C(=O)CSC1=S	0	0	0	0	0	0	-	-
COc1cc(NC(=S)N2CCN(CCO)CC2)c(OC)cc1Cl	0	0	0	0	0	0	-	-
O=C(NN(c1ccccc1)c1ccccc1)c1ccc([N+](=O)[O-])o1	0	0	0	0	0	0	-	-
COc1ccc(C(=O)N/C(=C\c2cn(C)c3ccccc23)C(=O)N2CCN(C)CC2)cc1	0	0	0	0	0	0	-	-
CCCn1cnc2c(=S)nc(N)[nH]c21	0	57	0	0	0	0	0	0
Cc1ccc(NC(=O)Nn2cnnc2)cc1	-	45	0	0	0	-	37	0
O=C(/C=C/c1ccccc1)n1cnnc1SC/C=C/c1ccccc1	0	41	0	0	0	0	0	0
O=C(CSc1ccc(Cl)cc1)Nn1cnnc1	0	40	0	0	0	0	52	0
O=C(Cc1ncn[nH]1)NCCc1ccccc1	0	32	0	0	0	0	40	0
C=CC[C@@H](Cc1ccc(F)cc1)C(=O)OC[C@@H]1CCCN1C(=O)[C@@H](CC=C)CC(=O)N[C@H](CO)Cc1ccccc1	0	-	0	0	0	-	-	-
O=C(CSc1nn(-c2ccccc2)c(=S)s1)Nn1cnnc1	0	53	0	0	0	0	73	0
CCOC(=O)CN=C/C(C(=O)Nc1nccs1)=C(/C)O	0	0	0	0	0	0	-	-
Cc1ccc(Cl)cc1NC(=O)Nn1cnnc1	0	76	0	0	0	0	61	0
O=C(c1ccc(-c2ccc([N+](=O)[O-])cc2Cl)o1)N1CCOCC1	0	39	0	0	0	0	0	0
COc1ccc(C(C[N+](=O)[O-])c2c(-c3ccccc3)cc3ccccn23)cc1OC (centres undefined)	0	0	0	0	0	0	-	-
CC(=O)Nc1sc(N/N=C\c2ccco2)nc1-c1cccs1	0	0	0	0	0	0	-	-
CC(=O)N1CCN(S(=O)(=O)c2ccc(C)cc2)C1c1ccc(N(C)C)cc1 (centres undefined)	0	36	0	0	0	0	0	0
O=C1/C(=C\c2ccc(O)c(O)c2)C(c2ccccc2)=NN1c1ccccc1	-	49	0	0	-	-	36	0
SMILES	AHR activator	PfM18AAP inh-1	SENP1 FRET inh	FXN GAA850 act	HDAC3 inh	CTSL1 counter-1	PfM18AAP inh-2	CTSL1 counter-2
CCOC(=O)c1cnc(SCCc2ccccc2)nc1N	0	0	0	0	0	0	-	-
CC(C)C(=O)Nc1sc2c(c1C#N)CCCCC2	0	38	0	0	0	0	0	0
Cc1sc(NC(=O)Nc2ccccc2)c(C(N)=O)c1C	53	37	0	0	0	0	0	0
CC(=O)Nc1ccc(S(=O)(=O)Nn2cnnc2)cc1	0	37	0	0	0	0	36	0
COc1ccc(N2CCN(C(=O)C3CCN(S(=O)(=O)c4ccc5c(c4)oc(=O)n5C)CC3)CC2)cc1	0	0	0	0	0	0	-	-
COc1ccc(OC)c(NC(=O)CN(Cc2ccc(F)cc2)C2CCCCC2)c1	0	0	0	0	?	0	-	-
Nc1nncn1C(=O)CCCOc1ccc(Cl)cc1Cl	0	47	0	0	0	0	63	0

Screening results as filed in PubChem.
